In ChEMBL document CHEMBL5696442, “Discovery of type II inhibitors of TGFβ-activated kinase 1 (TAK1) and mitogen-activated protein kinase kinase kinase kinase 2 (MAP4K2)” (J Med Chem, 2015):
Calls of active or inactive are those of the source. The calls are words filed in the database; no cut-off is given here.

Key:
BaF3 [1] = experiment: Antiproliferative activity against parental mouse BaF3 cells assessed reduction in cell viability measured after 48 hrs by Celltiter-glo assay; assay type: functional, cell-based; conditions: BaF3, 48 h
[2] = molecular target: T1, Mitogen-activated protein kinase kinase kinase 20 (Homo sapiens, UniProt Q9NYL2); experiment: Inhibition of ZAK (unknown origin) Lys1 labeling site by KiNativ Profiling analysis
Target sequence in this assay (Q9NYL2 whole entry): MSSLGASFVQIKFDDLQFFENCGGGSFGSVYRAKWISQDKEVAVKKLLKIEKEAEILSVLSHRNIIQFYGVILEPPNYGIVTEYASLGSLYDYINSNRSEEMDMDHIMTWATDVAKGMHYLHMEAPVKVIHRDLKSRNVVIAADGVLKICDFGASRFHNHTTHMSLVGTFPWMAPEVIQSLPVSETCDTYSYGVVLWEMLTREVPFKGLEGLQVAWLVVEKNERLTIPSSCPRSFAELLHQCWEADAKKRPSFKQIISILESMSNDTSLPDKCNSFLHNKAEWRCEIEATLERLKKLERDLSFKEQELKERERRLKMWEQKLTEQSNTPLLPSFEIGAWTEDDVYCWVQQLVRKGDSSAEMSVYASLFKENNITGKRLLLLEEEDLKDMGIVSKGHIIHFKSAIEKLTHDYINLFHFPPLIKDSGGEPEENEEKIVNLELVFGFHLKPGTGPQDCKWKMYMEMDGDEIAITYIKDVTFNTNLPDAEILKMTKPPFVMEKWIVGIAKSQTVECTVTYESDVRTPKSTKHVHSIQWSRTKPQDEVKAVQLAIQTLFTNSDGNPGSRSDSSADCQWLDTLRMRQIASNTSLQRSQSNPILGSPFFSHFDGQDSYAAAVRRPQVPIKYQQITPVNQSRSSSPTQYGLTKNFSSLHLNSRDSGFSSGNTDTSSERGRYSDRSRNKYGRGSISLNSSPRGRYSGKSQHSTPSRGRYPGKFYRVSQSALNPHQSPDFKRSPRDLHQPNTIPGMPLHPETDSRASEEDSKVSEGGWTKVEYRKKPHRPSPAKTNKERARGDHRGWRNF

[3] = molecular target: T2, Tyrosine-protein kinase CSK (Homo sapiens, UniProt P41240); experiment: Inhibition of CSK (unknown origin) ACT labeling site by KiNativ Profiling analysis
Target sequence in this assay (P41240 whole entry): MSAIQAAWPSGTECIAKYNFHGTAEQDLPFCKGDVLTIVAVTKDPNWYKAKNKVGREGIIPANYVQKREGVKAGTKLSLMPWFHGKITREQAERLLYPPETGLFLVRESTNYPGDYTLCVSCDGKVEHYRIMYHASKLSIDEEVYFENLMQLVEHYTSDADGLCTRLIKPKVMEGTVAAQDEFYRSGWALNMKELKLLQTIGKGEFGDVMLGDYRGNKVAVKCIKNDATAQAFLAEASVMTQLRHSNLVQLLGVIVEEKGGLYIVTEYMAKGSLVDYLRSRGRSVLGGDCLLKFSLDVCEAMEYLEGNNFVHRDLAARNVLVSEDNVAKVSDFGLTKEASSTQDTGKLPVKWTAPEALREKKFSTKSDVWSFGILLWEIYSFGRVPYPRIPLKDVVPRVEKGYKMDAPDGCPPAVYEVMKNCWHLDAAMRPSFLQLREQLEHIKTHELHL

[4] = molecular target: T3, Tyrosine-protein kinase ABL1 (Homo sapiens, UniProt P00519); experiment: Inhibition of ABL Lys1 labeling site in human Huh-7 cell lysate at 1 uM by KiNativ Profiling analysis relative to control; assay type: subcellular
T3 sequence (P00519 whole entry): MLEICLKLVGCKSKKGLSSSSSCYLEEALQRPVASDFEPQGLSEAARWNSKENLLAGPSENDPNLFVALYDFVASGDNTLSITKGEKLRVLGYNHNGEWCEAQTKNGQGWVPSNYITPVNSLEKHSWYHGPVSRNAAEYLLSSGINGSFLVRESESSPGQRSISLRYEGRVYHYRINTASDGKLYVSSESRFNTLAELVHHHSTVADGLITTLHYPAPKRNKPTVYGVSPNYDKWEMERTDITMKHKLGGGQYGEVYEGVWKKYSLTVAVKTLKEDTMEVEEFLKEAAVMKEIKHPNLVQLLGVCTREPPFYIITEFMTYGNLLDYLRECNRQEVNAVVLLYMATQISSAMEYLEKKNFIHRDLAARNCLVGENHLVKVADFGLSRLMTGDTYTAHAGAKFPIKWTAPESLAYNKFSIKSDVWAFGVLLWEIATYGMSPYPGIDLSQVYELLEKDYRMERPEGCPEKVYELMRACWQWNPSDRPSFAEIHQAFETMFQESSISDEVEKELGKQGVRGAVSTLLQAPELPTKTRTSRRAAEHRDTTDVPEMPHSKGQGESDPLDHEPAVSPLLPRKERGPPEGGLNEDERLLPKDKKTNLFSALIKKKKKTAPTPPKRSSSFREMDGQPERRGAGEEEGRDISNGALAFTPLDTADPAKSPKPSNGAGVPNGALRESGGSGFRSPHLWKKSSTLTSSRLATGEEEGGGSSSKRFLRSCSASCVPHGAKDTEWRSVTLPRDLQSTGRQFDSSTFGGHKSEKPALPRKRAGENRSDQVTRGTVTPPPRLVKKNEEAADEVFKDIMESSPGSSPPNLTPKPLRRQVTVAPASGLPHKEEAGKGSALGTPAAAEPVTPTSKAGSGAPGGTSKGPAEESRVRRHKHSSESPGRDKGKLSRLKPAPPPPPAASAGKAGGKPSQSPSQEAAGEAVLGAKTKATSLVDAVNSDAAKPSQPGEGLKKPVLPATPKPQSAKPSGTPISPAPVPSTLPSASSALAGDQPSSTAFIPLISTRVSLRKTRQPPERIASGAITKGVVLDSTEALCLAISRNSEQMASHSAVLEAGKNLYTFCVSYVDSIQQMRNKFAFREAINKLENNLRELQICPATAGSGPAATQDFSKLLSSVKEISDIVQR

[5] = molecular target: T3, Tyrosine-protein kinase ABL1; experiment: Inhibition of ABL ACT labeling site in human Huh-7 cell lysate at 1 uM by KiNativ Profiling analysis relative to control; assay type: subcellular
[6] = molecular target: T2, Tyrosine-protein kinase CSK; experiment: Inhibition of CSK ACT labeling site in human Huh-7 cell lysate at 1 uM by KiNativ Profiling analysis relative to control; assay type: subcellular
Target sequence in this assay (P41240 2-450 limits assumed): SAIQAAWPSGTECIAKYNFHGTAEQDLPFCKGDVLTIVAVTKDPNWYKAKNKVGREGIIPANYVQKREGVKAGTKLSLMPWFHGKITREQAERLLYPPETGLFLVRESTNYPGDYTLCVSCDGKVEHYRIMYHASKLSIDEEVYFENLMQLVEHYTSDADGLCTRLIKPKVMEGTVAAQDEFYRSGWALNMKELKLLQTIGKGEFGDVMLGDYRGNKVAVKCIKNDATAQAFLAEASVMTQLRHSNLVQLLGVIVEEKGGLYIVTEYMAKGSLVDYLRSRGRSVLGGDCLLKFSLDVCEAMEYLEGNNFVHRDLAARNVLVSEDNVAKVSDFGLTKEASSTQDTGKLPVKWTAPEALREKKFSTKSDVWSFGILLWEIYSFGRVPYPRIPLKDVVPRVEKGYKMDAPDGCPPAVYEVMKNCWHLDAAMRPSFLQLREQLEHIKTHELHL

[7] = molecular target: T1, Mitogen-activated protein kinase kinase kinase 20; experiment: Inhibition of ZAK Lys1 labeling site in human Huh-7 cell lysate at 1 uM by KiNativ Profiling analysis relative to control; assay type: subcellular
Target sequence in this assay (Q9NYL2 2-800 limits assumed): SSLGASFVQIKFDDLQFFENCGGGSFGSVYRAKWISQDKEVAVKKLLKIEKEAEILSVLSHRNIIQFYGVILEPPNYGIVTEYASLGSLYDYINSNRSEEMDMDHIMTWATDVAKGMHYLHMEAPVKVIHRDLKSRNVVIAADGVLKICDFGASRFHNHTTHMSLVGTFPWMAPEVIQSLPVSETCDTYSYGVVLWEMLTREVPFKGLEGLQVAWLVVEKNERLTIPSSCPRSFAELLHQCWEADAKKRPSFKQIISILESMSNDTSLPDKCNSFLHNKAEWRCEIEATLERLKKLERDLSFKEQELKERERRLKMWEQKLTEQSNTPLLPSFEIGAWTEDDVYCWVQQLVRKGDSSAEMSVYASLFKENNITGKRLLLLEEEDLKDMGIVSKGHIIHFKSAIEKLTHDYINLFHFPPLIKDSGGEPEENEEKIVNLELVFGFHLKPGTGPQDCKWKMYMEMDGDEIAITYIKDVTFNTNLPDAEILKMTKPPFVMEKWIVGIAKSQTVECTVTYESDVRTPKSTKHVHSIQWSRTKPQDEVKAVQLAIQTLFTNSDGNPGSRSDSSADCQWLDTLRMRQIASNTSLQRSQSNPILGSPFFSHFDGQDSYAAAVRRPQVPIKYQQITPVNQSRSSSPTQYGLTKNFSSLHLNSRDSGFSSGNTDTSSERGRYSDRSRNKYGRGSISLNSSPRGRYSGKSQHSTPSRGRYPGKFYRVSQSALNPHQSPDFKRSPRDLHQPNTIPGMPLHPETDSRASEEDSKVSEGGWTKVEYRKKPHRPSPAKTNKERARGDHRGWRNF

BaF3 [8] = experiment: Antiproliferative activity against parental mouse BaF3 cells harbouring Bcr/Abl assessed reduction in cell viability measured after 48 hrs by Celltiter-glo assay; assay type: functional, cell-based; conditions: BaF3, 48 h
In short: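 Cells were grown with serial dilutions of compound for 48 h, and viability was read by CellTiter-Glo. IC50 was derived from the dose–response curve. Parental Ba/F3 cells were grown in the presence of interleukin 3. The BCR-ABL line is BCR-ABL-dependent Ba/F3.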

[9] = molecular target: T4, Mitogen-activated protein kinase 14 (Homo sapiens, UniProt Q16539); experiment: Inhibition of p38 alpha (unknown origin) by KiNativ Profiling analysis
T4 sequence (Q16539 whole entry): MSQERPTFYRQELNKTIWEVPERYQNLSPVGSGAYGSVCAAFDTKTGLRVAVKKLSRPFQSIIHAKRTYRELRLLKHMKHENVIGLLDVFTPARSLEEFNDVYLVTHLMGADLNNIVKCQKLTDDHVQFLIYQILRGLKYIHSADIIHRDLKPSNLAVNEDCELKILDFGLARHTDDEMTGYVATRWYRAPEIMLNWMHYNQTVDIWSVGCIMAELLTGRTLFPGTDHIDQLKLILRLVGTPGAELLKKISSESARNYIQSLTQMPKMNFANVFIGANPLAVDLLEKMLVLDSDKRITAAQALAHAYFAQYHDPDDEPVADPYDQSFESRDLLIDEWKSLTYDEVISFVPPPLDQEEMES

[10] = molecular target: T4, Mitogen-activated protein kinase 14; experiment: Inhibition of p38 alpha in human Huh-7 cell lysate at 1 uM by KiNativ Profiling analysis relative to control; assay type: subcellular
[11] = molecular target: T5, Mitogen-activated protein kinase kinase kinase kinase 2 (Homo sapiens) (UniProt Q12851); experiment: Inhibition of MAP4K2 Lys1 labeling site in human A-375 cells at 0.5 uM by KiNativ Profiling analysis relative to control; assay type: cell-based
T5 sequence (whole entry): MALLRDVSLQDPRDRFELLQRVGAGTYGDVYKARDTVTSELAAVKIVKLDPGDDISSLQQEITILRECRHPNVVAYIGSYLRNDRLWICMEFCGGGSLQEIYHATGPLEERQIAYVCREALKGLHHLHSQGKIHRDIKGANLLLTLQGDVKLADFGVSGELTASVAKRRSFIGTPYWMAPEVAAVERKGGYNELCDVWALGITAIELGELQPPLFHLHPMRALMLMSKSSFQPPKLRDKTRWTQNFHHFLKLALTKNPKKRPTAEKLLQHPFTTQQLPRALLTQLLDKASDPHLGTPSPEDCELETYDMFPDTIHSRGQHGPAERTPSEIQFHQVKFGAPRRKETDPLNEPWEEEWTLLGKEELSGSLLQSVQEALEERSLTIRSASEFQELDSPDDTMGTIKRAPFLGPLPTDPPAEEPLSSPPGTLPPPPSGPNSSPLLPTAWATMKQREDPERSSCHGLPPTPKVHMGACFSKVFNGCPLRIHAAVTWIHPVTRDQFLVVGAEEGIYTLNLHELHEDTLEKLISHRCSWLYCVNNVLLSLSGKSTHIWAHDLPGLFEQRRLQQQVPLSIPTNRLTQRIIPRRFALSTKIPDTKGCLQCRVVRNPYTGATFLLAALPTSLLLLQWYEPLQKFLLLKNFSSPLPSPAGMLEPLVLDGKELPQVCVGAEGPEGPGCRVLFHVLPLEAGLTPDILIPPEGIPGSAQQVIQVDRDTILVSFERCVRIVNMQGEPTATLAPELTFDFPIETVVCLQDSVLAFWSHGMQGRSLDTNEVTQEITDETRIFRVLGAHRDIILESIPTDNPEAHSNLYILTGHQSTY

[12] = molecular target: T6, Mitogen-activated protein kinase kinase kinase 7 (Homo sapiens) (UniProt O43318); experiment: Inhibition of TAK1 Lys2 labeling site in human A-375 cells at 0.5 uM by KiNativ Profiling analysis relative to control; assay type: cell-based
T6 sequence (whole entry): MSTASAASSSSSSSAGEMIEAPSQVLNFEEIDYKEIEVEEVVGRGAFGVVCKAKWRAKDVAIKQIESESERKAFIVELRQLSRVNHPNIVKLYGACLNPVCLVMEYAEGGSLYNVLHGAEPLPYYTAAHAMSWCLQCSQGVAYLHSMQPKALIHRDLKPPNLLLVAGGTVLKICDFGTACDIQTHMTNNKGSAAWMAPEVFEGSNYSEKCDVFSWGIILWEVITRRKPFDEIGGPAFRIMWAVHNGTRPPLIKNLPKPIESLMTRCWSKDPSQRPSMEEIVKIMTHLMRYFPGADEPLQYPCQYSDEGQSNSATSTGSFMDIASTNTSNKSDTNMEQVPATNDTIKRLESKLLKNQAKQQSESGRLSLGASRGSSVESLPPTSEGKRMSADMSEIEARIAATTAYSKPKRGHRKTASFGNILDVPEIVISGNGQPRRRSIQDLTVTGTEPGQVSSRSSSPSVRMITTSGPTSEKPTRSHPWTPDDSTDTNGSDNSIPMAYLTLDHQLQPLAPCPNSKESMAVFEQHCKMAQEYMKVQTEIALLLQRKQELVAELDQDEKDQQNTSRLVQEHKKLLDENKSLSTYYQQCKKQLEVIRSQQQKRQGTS

[13] = molecular target: T7, Mitogen-activated protein kinase kinase kinase kinase 2 (Homo sapiens, UniProt Q12851); experiment: Inhibition of MAP4K2 (unknown origin) Lys1 labeling site by KiNativ Profiling analysis
T7 sequence (Q12851 whole entry): T5 sequence (whole entry)

[14] = molecular target: T8, Mitogen-activated protein kinase kinase kinase 7 (Homo sapiens, UniProt O43318); experiment: Inhibition of TAK1 (unknown origin) Lys2 labeling site by KiNativ Profiling analysis
T8 sequence (O43318 whole entry): T6 sequence (whole entry)

L929 = experiment: Inhibition of TNF alpha induced IKKalpha/beta phosphorylation level in mouse L929 cells at 100 nM preincubated for 30 mins followed by TNF alpha stimulation and measured after 5 mins by Western blot analysis; assay type: functional, cell-based
In short: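 Mouse L929 cells were pretreated with compound at 100 nM for 30 min, then stimulated with TNFα for 5 min. Lysates were Western blotted for phospho-IKKα/β, with tubulin as loading control.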

Row | SMILES | IC50 (BaF3 [1]) [nM] | IC50 [2] [nM] | IC50 [3] [nM] | inhibition [4] [%] | inhibition [5] [%] | inhibition [6] [%] | inhibition [7] [%] | IC50 (BaF3 [8]) [nM] | IC50 [9] [nM] | inhibition [10] [%] | inhibition [11] [%] | inhibition [12] [%] | IC50 [13] [nM] | IC50 [14] [nM] | inhibition (L929)
1 | COc1c(/C=C/c2cc(C(=O)Nc3cccc(C(C)(C)C#N)c3)ccc2C)cnc2[nH]ccc12 | 3300 | 103 | 25.1 | 71.5 | 62.2 | 75.7 | 95.8 | 10 |  |  |  |  |  |  | 
2 | COc1c(CCc2cc(C(=O)Nc3cc(-n4cnc(C)c4)cc(C(F)(F)F)c3)ccc2C)cnc2[nH]ccc12 | 4920 | 98.2 |  | 80.4 | 92.2 |  | 95.6 | 10 | 5.27 | 98.8 |  |  |  |  | 
3 | CCN1CCN(c2ccc(NC(=O)c3ccc(C)c(CCc4cnc5[nH]ccc5c4OC)c3)cc2C(F)(F)F)CC1 | 9740 |  |  | 75.2 | 80.7 |  |  | 181 |  |  |  |  |  |  | 
4 | CCN1CCN(Cc2ccc(NC(=O)c3ccc(C)c(Oc4ccnc(C(=O)NC)c4)c3)cc2C(F)(F)F)CC1 |  | 447 |  |  |  |  | 82.7 |  | 69.6 | 93.1 |  |  |  |  | 
5 | Cc1ccc(C(=O)Nc2cc(N3CCN(C)CC3)cc(C(F)(F)F)c2)cc1Oc1ncnc2[nH]ccc12 |  |  |  |  |  |  |  |  |  |  | 73.6 | 29.3 | 177 | 465 | 
6 | COc1c(/C=C/c2cc(C(=O)Nc3ccc(CN4CCC(N(C)C)C4)c(C(F)(F)F)c3)ccc2C)cnc2[nH]ccc12 (stereo not given) | 5470 |  | 25 | 47.5 | 66.6 | 75.6 |  | 10 | 140 | 85 |  |  |  |  | 
7 | CCN1CCN(Cc2ccc(NC(=O)c3cccc(/C=C/c4cnc5[nH]ccc5c4OC)c3)cc2C(F)(F)F)CC1 | 7100 | 396 |  | 82 | 89.6 |  | 75.3 | 10 |  |  |  |  |  |  | 
8 | COc1c(/C=C/c2cc(C(=O)Nc3ccc(OC4CCN(C)CC4)c(C(F)(F)F)c3)ccc2C)cnc2[nH]ccc12 | 7570 |  |  | > 85 | 94.5 |  |  | 10 | 63.6 | 90.5 |  |  |  |  | 
9 | CCN1CCN(Cc2ccc(C(=O)Nc3ccc(C)c(Oc4ccnc5[nH]ccc45)c3)cc2C(F)(F)F)CC1 |  |  |  |  |  |  |  |  | 19.5 | 88.4 |  |  |  |  | inactive
10 | CCN1CCN(Cc2ccc(NC(=O)c3ccc(OC)c(Oc4ncnc5[nH]ccc45)c3)cc2C(F)(F)F)CC1 |  |  |  |  |  |  |  |  |  |  |  |  | 296 | 292 | 
11 | CCN1CCN(Cc2ccc(NC(=O)c3cccc(CCc4cnc5[nH]ccc5c4OC)c3)cc2C(F)(F)F)CC1 | > 10000 | 301 |  | 83 | 66.4 |  | 78 | 387 |  |  |  |  |  |  | 
12 | CCN1CCN(Cc2ccc(NC(=O)c3cccc(Oc4ccnc5[nH]ccc45)c3)cc2C(F)(F)F)CC1 | 7440 |  |  |  | > 96 |  |  | 10 | 35.9 | 85.8 | > 80 | 75.6 | 23.8 | 119 | 
13 | CCN1CCN(Cc2ccc(NC(=O)c3ccc(C)c(/C=C/c4cnc5[nH]ccc5c4OC)c3)cc2)CC1 | 7710 |  |  | > 80 | 96.3 |  |  | 10 |  |  |  |  |  |  | 
14 | CCN1CCN(Cc2ccc(C(=O)Nc3cccc(CCc4cnc5[nH]ccc5c4OC)c3)cc2C(F)(F)F)CC1 | > 10000 | 179 |  | > 80 | 90.3 |  | 78.4 | 16 | 555 | 95.9 |  |  |  |  | 
15 | CNC(=O)c1ccc(C)c(-n2c(C)cc(OCc3ccc(F)cc3F)c(Br)c2=O)c1 |  |  |  |  |  |  |  |  |  |  |  |  |  |  | inactive
16 | C[S+]([O-])c1ccc(-c2nc(-c3ccc(F)cc3)c(-c3ccncc3)[nH]2)cc1 (stereo not given) |  |  |  |  |  |  |  |  |  |  |  |  |  |  | inactive
17 | CCN1CCN(Cc2ccc(NC(=O)c3ccc(C)c(Oc4ccnc(NC)n4)c3)cc2C(F)(F)F)CC1 | > 10000 | 546 |  |  | 74.6 |  | 89.6 | 85 | 45.8 | 95.4 | > 85 | 77.7 | 26.5 | 165 | 
18 | Cc1cn(-c2cc(NC(=O)c3ccc(C)c(Oc4ccnc5[nH]ccc45)c3)cc(C(F)(F)F)c2)cn1 |  |  |  |  |  |  |  |  |  |  | 72 | -1.5 | 30.1 | 4490 | inactive
19 | CCN1CCN(Cc2ccc(NC(=O)c3ccc(C)c(OCc4cnc5[nH]ccc5c4OC)c3)cc2C(F)(F)F)CC1 | 8280 |  | 59 | > 80 | 96 | 84 |  | 39 | 659 | 97.3 | 89.4 | 59.6 | 49.4 | 150 | 
